Laboratory results: ChEMBL document CHEMBL2046392, “Synthesis and evaluation of carbocyanine dyes as PRMT inhibitors and imaging agents” (Eur J Med Chem, 2012)
Activity calls are given as the source filed them. No cut-off for these calls is given here.

How the values were obtained:
[1] = molecular target: Protein arginine N-methyltransferase 1 (Homo sapiens) (UniProt Q99873); experiment: Inhibition of His-tagged PRMT1 expressed in Escherichia coli BL21(DE3) cells assessed as residual activity using [14C]-S-adenosyl-L-methionine and histone H4 peptide at 100 uM after 8 mins by scintillation counting
Sequence of Protein arginine N-methyltransferase 1 (Homo sapiens) (Q99873 whole entry, looked up): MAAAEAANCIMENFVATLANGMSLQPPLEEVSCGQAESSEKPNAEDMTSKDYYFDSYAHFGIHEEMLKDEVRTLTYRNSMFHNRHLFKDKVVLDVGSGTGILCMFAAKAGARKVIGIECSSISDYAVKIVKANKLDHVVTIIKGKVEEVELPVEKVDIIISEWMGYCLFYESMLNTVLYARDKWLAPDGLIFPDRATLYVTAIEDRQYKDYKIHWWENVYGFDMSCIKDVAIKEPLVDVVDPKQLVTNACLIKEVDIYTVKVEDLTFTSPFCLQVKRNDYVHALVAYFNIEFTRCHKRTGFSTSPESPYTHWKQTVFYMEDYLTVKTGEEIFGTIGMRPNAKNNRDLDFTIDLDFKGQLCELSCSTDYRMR
In short: (§1)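 50 mM HEPES pH 8.0, 0.5 mM DTT, 1 mM EDTA, 50 mM NaCl, 30°C; 2 μM H4(1-20), 5 μM [14C]AdoMet, inhibitor preincubated 5 min, started with 0.05 μM enzyme, 8 min; P81 filter binding, scintillation.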

[2] = molecular target: Protein arginine N-methyltransferase 1 (Homo sapiens) (UniProt Q99873); conditions: 4 uM
[3] = test system: HeLa; experiment: Cell cycle arrest in human HeLa cells assessed as accumulation at G2/M phase at 1 uM after 24 hrs by propidium iodide staining-based flow cytometric analysis (reference value: 29.2%); type: functional
In short: (§2)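 HeLa cells (1 × 10^6, exponential growth) exposed to compound for 24 or 48 h; collected, fixed in ice-cold 70% ethanol, stored at 4°C, rinsed in PBS, stained with 40 μg/ml propidium iodide plus RNase A; DNA content by flow cytometry, cell-cycle subpopulations as percentages. Tested at 0.3, 1, 2.5 and 5 μM (24 h).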

[4] = Cellular uptake in human HeLa cell around nucleus at 2 to 5 uM after 6 hrs by fluorescent microscopic analysis; type: ADME, cell-based
In short: (§3)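 HeLa cells seeded on coverglass overnight, treated with 0, 2 or 5 μM for 6 h (DMSO control), fixed 10 min in 4% paraformaldehyde at room temperature. Bright-field images under visible light; NIR fluorescence by confocal microscopy with 633 nm excitation and 715–785 nm long-pass emission.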

[5] = test system: HeLa; experiment: Induction of apoptosis in human HeLa cells assessed as increase in sub-G1 peak at 2.5 to 5 uM after 48 hrs by propidium iodide staining-based flow cytometric analysis; type: functional, cell-based; in short: as §2
[6] = test system: HeLa; experiment: Cell cycle arrest in human HeLa cells assessed as accumulation at S phase after 24 hrs by propidium iodide staining-based flow cytometric analysis (reference value: 12.2%); type: functional; in short: as §2
[7] = molecular target: Protein arginine N-methyltransferase 6 (Homo sapiens, UniProt Q96LA8); experiment: Inhibition of His6X-tagged PRMT6 expressed in Escherichia coli BL21(DE3) cells using [14C]-S-adenosyl-L-methionine and histone H3(1-31) peptide after 8 mins by scintillation counting
Sequence of Protein arginine N-methyltransferase 6 (Q96LA8 whole entry): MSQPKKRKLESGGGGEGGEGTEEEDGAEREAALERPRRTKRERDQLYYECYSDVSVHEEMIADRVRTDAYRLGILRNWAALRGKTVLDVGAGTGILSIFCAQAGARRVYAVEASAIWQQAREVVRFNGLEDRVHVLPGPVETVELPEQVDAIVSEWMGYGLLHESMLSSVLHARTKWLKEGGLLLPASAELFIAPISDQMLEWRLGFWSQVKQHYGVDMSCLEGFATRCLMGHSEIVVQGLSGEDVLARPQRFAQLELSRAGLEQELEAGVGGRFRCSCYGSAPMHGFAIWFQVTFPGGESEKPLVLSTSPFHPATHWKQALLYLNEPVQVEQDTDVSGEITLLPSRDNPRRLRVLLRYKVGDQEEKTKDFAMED

[8] = test system: HeLa; experiment: Cell cycle arrest in human HeLa cells assessed as accumulation at G1 phase at 1 uM after 24 hrs by propidium iodide staining-based flow cytometric analysis (reference value: 57.2%); type: functional; in short: as §2
[9] = Cellular uptake in human HeLa cell cytoplasmic vesicles at 2 to 5 uM after 6 hrs by bright field microscopic analysis; type: ADME, cell-based; in short: as §3
[10] = Inhibition of His-tagged PRMT1 Y152A mutant expressed in Escherichia coli BL21(DE3) cells assessed as residual activity using [14C]-S-adenosyl-L-methionine and histone H4 peptide at 4 uM measured after 8 mins by scintillation counting; in short: as §1
[11] = Cellular uptake in human HeLa cell cytoplasmic vesicles at 2 to 5 uM after 6 hrs by fluorescent microscopic analysis; type: ADME, cell-based; in short: as §3
[12] = Cellular uptake in human HeLa cell nucleus after 6 hrs by bright field microscopic analysis; type: ADME, cell-based; in short: as §3
[13] = test system: HeLa; experiment: Cell cycle arrest in human HeLa cells assessed as accumulation at S phase at 1 uM after 24 hrs by propidium iodide staining-based flow cytometric analysis (reference value: 12.2%); type: functional; in short: as §2
[14] = molecular target: Protein arginine N-methyltransferase 3 (Homo sapiens, UniProt O60678); experiment: Inhibition of His6X-tagged PRMT3 expressed in Escherichia coli BL21(DE3) cells using [14C]-S-adenosyl-L-methionine and R4 peptide after 8 mins by scintillation counting
Sequence of Protein arginine N-methyltransferase 3 (O60678 whole entry): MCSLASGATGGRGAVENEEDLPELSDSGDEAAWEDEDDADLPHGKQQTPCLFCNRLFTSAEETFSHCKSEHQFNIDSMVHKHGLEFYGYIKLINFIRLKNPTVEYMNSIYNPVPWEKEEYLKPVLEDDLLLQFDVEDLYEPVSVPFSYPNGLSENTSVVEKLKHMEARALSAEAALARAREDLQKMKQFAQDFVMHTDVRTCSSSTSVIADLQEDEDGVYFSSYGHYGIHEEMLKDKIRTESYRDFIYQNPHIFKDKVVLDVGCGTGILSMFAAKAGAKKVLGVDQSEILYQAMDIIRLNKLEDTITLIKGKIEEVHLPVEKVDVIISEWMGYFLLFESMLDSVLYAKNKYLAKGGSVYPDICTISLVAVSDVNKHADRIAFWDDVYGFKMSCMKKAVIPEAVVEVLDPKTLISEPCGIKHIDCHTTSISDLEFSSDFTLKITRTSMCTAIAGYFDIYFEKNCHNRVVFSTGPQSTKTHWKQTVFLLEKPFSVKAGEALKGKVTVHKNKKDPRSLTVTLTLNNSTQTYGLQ

[15] = molecular target: Protein arginine N-methyltransferase 5 (Homo sapiens, UniProt O14744); experiment: Inhibition of His6X-tagged PRMT5 expressed in Escherichia coli BL21(DE3) cells using [14C]-S-adenosyl-L-methionine and histone H4 peptide after 8 mins by scintillation counting
Sequence of Protein arginine N-methyltransferase 5 (O14744 whole entry): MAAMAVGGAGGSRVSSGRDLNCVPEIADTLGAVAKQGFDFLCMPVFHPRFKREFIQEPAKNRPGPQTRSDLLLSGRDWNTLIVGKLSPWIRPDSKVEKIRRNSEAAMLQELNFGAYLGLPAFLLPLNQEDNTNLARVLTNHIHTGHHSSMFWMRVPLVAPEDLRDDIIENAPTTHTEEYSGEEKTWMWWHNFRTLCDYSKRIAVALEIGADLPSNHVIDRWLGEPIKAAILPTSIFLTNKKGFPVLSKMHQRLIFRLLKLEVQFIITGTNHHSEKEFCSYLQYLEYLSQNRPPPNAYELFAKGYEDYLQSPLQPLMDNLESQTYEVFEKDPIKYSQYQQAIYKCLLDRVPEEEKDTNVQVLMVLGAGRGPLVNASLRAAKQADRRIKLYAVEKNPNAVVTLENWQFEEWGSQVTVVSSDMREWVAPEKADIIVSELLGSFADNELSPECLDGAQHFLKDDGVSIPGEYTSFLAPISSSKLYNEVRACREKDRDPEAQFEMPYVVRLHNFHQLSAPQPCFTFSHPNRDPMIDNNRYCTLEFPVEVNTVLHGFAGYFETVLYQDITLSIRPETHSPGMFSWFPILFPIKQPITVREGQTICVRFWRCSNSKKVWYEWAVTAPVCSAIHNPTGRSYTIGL

[16] = Cellular uptake in human HeLa cell nucleus at 2 to 5 uM after 6 hrs by fluorescent microscopic analysis; type: ADME, cell-based; in short: as §3

Row | Structure (SMILES) | Activity [1] | inhibition [2] | Activity [3] | Drug uptake [4] | Activity [5] | Activity [6] | IC50 [7] | Activity [8] | Drug uptake [9] | inhibition [10] | Drug uptake [11] | Drug uptake [12] | Activity [13] | IC50 [14] | IC50 [15] | Drug uptake [16]
1 | CN1\C(=C/C=C(Cl)/C=C/C2=[N+](C)c3ccccc3C2(C)C)C(C)(C)c2ccccc21 | 80% |  |  |  |  |  |  |  |  |  |  |  |  |  |  | 
2 | COc1ccc2c(c1)C(C)(C)C(/C=C/C=C/C=C1\N(C)c3ccc(OC)cc3C1(C)C)=[N+]2C | 95% |  |  |  |  |  |  |  |  |  |  |  |  |  |  | 
3 | CCn1/c(=C\C=C\C2=[N+](CC)c3cccc4cccc2c34)c2cccc3cccc1c32.[I-] |  | 92% | 13.9% | Active | Active | Active | 12.6 µM | 23.6% | Active | Active | Active | Dose-dependent effect | 56.5% | 8.3 µM | 9.1 µM | Active
